Active and inactive are the calls of the source. The rule behind the calls is not given here.
Experiments:
Influenza A virus [1] = experiment: (§1) Antiviral activity against oseltamivir-susceptible zanamivir-, adamantane-resistant Influenza A virus (A/pdm/Illinois/10/2009(H1N1)) harboring M2 V28I, S31N mutant and neuraminidase H274Y mutant infected in MDCK cells assessed as inhibition of viral replication after 3 days by microscopic analysis using crystal violet stain; format: functional, organism-based, (A/Illinois/10/2009(H1N1))
Influenza A virus [2] = experiment: as §1, with “(A/pdm/Washington/29/2009 (H1N1))” for “(A/pdm/Illinois/10/2009(H1N1))”; format: functional, organism-based, Influenza A virus (A/Washington/29/2009(H1N1))
Influenza A virus [3] = experiment: Antiviral activity against 0.001 MOI adamantane-resistant zanamivir-,oseltamivir-susceptible Influenza A virus (A/pdm/Mexico/4604/2009(H1N1)) harboring M2 V28I, S31N mutant infected in MDCK cells assessed as determination of viral titer in cell culture at 1.6 uM after 24 hrs by immunofluorescence assay; format: functional, organism-based; conditions: Influenza A virus (A/Mexico/4604/2009(H1N1))
Method in brief: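 Focus inhibition assay: confluent MDCK monolayers infected at MOI ∼0.001–0.1. Adsorption 1 h at 4°C, washed twice, then DMEM with 2 μg/ml TPCK-trypsin and drug for 24 h at 37°C. Cells fixed in methanol/acetic acid at −20°C, immunostained with anti-NP monoclonals and FITC secondary, and foci counted. Supernatants also titrated by focus assay. Quadruplicate on two occasions.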

Influenza A virus [4] = experiment: Antiviral activity against Influenza A virus (A/Washington/29/2009(H1N1)) harboring neuraminidase H275Y mutant infected in MDCK cells from Mill Hill assessed as log reduction in viral titer at 1.6 uM after 24 hrs by immunofluorescent assay; format: functional
Method in brief: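 Yield reduction in MDCK-ATCC or MDCK-Mill Hill cells infected at MOI ∼0.01. Adsorption 1 h at 4°C, washed, then DMEM with 2 μg/ml TPCK-trypsin and drug. At 24 h, supernatants were titrated by immunofluorescent focus assay on MDCK cells with anti-NP monoclonals and FITC secondary. Titres as log10 FFU per 100 μl; detection limit <10 FFU. Quadruplicate, mean ± SD.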

Influenza A virus [5] = experiment: Antiviral activity against Influenza A virus (A/Illinois/10/2009(H1N1)) harboring neuraminidase H275Y mutant infected in MDCK cells from ATCC assessed as inhibition of viral replication after 3 days by microscopic analysis using crystal violet stain; format: functional
Method in brief: (§2)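 Confluent MDCK-ATCC monolayers infected with virus diluted to give 15–45 plaques/well. Adsorption 1 h at 37°C without drug, then washed. Overlaid with 0.8% agarose in MEM containing drug plus TPCK-trypsin: 3 μg/ml for seasonal viruses, 2 μg/ml for 2009 A(H1N1). Incubated 3 days at 37°C, 5% CO2. Ethanol-fixed, crystal violet-stained, plaques counted. EC50 by curve fit; duplicates on three occasions, mean ± SD.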

Influenza A virus [6] = experiment: Antiviral activity against Influenza A virus (A/Washington/29/2009(H1N1)) harboring neuraminidase H275Y mutant infected in MDCK cells from Mill Hill assessed as inhibition of viral replication after 3 days by microscopic analysis using crystal violet stain; format: functional
Influenza A virus [7] = experiment: Antiviral activity against adamantane-, zanamivir-susceptible oseltamivir-resistant Influenza A virus (A/New Jersey/15/2007(H1N1)) harboring neuraminidase H274Y mutant infected in MDCK cells assessed as inhibition of viral replication after 3 days by microscopic analysis using crystal violet stain; format: functional, organism-based; method in brief: as §2
Influenza A virus [8] = experiment: Antiviral activity against adamantane-susceptible zanamivir-, oseltamivir-resistant Influenza A virus (A/Santiago/5248/2008(H1N1)) harboring neuraminidase D198E mutant infected in MDCK cells assessed as inhibition of viral replication after 3 days by microscopic analysis using crystal violet stain; format: functional, organism-based
Influenza A virus [9] = experiment: Antiviral activity against adamantane-resistant zanamivir-,oseltamivir-susceptible Influenza A virus (A/New York/34/2008(H1N1)) harboring M2 L26I mutant infected in MDCK cells assessed as inhibition of viral replication after 3 days by microscopic analysis using crystal violet stain; format: functional, organism-based; method in brief: as §2
Influenza A virus [10] = experiment: Antiviral activity against adamantane-, zanamivir-susceptible oseltamivir-resistant Influenza A virus (A/Washington/10/2008(H1N1)) harboring M2 S31N mutant infected in MDCK cells assessed as inhibition of viral replication after 3 days by microscopic analysis using crystal violet stain; format: functional, organism-based; method in brief: as §2
Influenza A virus [11] = experiment: Antiviral activity against adamantane-resistant zanamivir-,oseltamivir-susceptible Influenza A virus (A/Wisconsin/16/2008(H1N1)) harboring neuraminidase H274Y mutant infected in MDCK cells assessed as inhibition of viral replication after 3 days by microscopic analysis using crystal violet stain; format: functional, organism-based; method in brief: as §2
Influenza A virus [12] = experiment: Antiviral activity against adamantane-, zanamivir-susceptible oseltamivir-resistant Influenza A virus (A/North Carolina/02/ 2009(H1N1)) harboring M2 S31N mutant infected in MDCK cells assessed as inhibition of viral replication after 3 days by microscopic analysis using crystal violet stain; format: functional, organism-based; method in brief: as §2
Influenza A virus [13] = experiment: Antiviral activity against oseltamivir-susceptible zanamivir-, adamantane-resistant Influenza A virus (A/Wuhan/395/1995-like (H3N2)) harboring neuraminidase E119V mutant infected in MDCK cells assessed as inhibition of viral replication after 3 days by microscopic analysis using crystal violet stain; format: functional, organism-based
Influenza A virus [14] = experiment: Antiviral activity against adamantane-resistant zanamivir-,oseltamivir-susceptible Influenza A virus (A/New Hampshire/01/2009(H3N2)) harboring M2 S31N mutant infected in MDCK cells assessed as inhibition of viral replication after 3 days by microscopic analysis using crystal violet stain; format: functional, organism-based; method in brief: as §2
Influenza A virus [15] = experiment: Antiviral activity against adamantane-resistant zanamivir-,oseltamivir-susceptible Influenza A virus (A/Massachusetts/03/2009(H3N2)) harboring M2 S31N mutant infected in MDCK cells assessed as inhibition of viral replication after 3 days by microscopic analysis using crystal violet stain; format: functional, organism-based; method in brief: as §2
Influenza B virus [16] = experiment: Antiviral activity against oseltamivir-susceptible zanamivir-, adamantane-resistant Influenza B virus (B/Rochester/01/2001) harboring neuraminidase D198N mutant infected in MDCK cells assessed as inhibition of viral replication after 3 days by microscopic analysis using crystal violet stain; format: functional, organism-based
[17] = Antiviral activity against adamantane-, oseltamivir-, zanamivir-resistant Influenza B virus (B/Illinois/03/2008) harboring neuraminidase E119A mutant infected in MDCK cells assessed as inhibition of viral replication after 3 days by microscopic analysis using crystal violet stain; format: functional, cell-based; method in brief: as §2
Influenza A virus [18] = experiment: Antiviral activity against adamantane-resistant zanamivir-,oseltamivir-susceptible Influenza A virus (A/pdm/Mexico/4604/2009 (H1N1)) harboring M2 V28I, S31N mutant infected in MDCK cells assessed as inhibition of viral replication after 3 days by microscopic analysis using crystal violet stain; format: functional, organism-based, Influenza A virus (A/Mexico/4604/2009(H1N1))
Influenza A virus [19] = experiment: Antiviral activity against adamantane-resistant zanamivir-,oseltamivir-susceptible Influenza A virus (A/pdm/New York/18/2009 (H1N1)) harboring M2 V28I, S31N mutant infected in MDCK cells assessed as inhibition of viral replication after 3 days by microscopic analysis using crystal violet stain; format: functional, organism-based, Influenza A virus (A/New York/18/2009(H1N1))
Method in brief: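 Plaque reduction on confluent MDCK-ATCC monolayers: pretitrated virus (15–45 plaques per well) adsorbed 1 h at 37°C without drug, then washed with PBS. Agarose overlay (0.8%, in MEM) with drug added, 3 days at 37°C. Cells fixed with 70% ethanol, stained with crystal violet, plaques counted. EC50 from curve fitting, averaged over three separate experiments in duplicate, ± SD.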

Influenza A virus [20] = experiment: microbe, parasite or virus in culture; conditions: (A/Wuhan/395/1995-like (H3N2)), MDCK, 72 h
Influenza B virus [21] = experiment: microbe, parasite or virus in culture; conditions: B/New York/22/2008, MDCK, 72 h

SMILES: NC(=O)c1nc(F)cnc1O [FAVIPIRAVIR]
- EC50 (Influenza A virus [1]): 22.5 µM
- EC50 (Influenza A virus [2]): 6.62 µM
- Activity (Influenza A virus [3]): Active
- log10FFU (Influenza A virus [4]): 5.4
- log10FFU (Influenza A virus [5]): 4.21
- log10FFU (Influenza A virus [6]): 6.32
- EC50 (Influenza A virus [7]): 4.9 µM
- EC50 (Influenza A virus [8]): 4.7 µM
- EC50 (Influenza A virus [9]): 0.19 µM
- EC50 (Influenza A virus [10]): 3.25 µM
- EC50 (Influenza A virus [11]): 2.87 µM
- EC50 (Influenza A virus [12]): 5.03 µM
- EC50 (Influenza A virus [13]): 5.41 µM
- EC50 (Influenza A virus [14]): 4.08 µM
- EC50 (Influenza A virus [15]): 4.2 µM
- EC50 (Influenza B virus [16]): 1.72 µM
- EC50 [17]: 3 µM
- EC50 (Influenza A virus [18]): 1.21 µM
- EC50 (Influenza A virus [19]): 0.89 µM
- EC50 (Influenza A virus [20]): 5.99 µM
- EC50 (Influenza B virus [21]): 5.3 µM

— ChEMBL document CHEMBL1671691 (Antimicrob Agents Chemother, 2010)
